Test results reported in ChEMBL document CHEMBL1122693, “Biological activity and a modified synthesis of 8-amino-3-beta-D-ribofuranosyl-1,2,4-triazolo[4,3-a]pyrazine, an isomer of formycin” (1984).
Values after ≈ are worked out from the molar mass of the structure shown. Values joined by “and” are separate entries in the source; they are usually repeats but may differ in a detail not shown here. Identical values can stand only once.

Key:
Coxsackievirus B4 [1] = assay: Compound was tested for antiviral activity (minimum inhibition concentration) in HeLa cells coxsackie virus type 4; assay type: functional; settings: Enterovirus B
Summary of the method: (§1)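 Inhibition of virus-induced cytopathogenicity, scored as minimum inhibitory concentration (µg/mL) in the host cell monolayers listed: HSV-1 (KOS) and HSV-2 (G) in primary rabbit kidney cells; measles, reovirus type 1, parainfluenza type 3, Coxsackie B4 and Sindbis in Vero cells; Coxsackie and polio in HeLa cells. Minimum cytotoxic concentration taken as microscopically detectable alteration of normal cell morphology; highest concentration tested 400 µg/mL.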

Coxsackievirus B4 [2] = assay: Compound was tested for antiviral activity (minimum inhibition concentration) in Vero cells coxsackie virus type B4; assay type: functional; settings: Enterovirus B; summary of the method: as §1
Human alphaherpesvirus 1 = assay: Compound was tested for antiviral activity against herpes simplex virus-1(KOS) in primary rabbit kidney cells; assay type: functional; summary of the method: as §1
Human alphaherpesvirus 2 = assay: Compound was tested for antiviral activity against herpes simplex virus-2(G) in primary rabbit kidney cells; assay type: functional; summary of the method: as §1
L1210 [3] = assay: Effect of compound on the incorporation of nucleic acid precursor into L1210 cells (cpm x 10e-3),precursors used along with compound were [14C]uridine; assay type: functional, Mus musculus
Summary of the method: (§2)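 L1210 suspension cultures in RPMI 1640 with 10% horse serum, at 37 °C, preincubated 90 min with or without test compound at 1 mM. 14C-precursor (cytidine, uridine, adenosine or thymidine) then added to 0.04 µCi/mL final and incubated a further 30 min. Cells pelleted and Schmidt-Thannhauser fractionation gave acid-soluble, RNA and DNA fractions, counted by scintillation. Duplicate flasks; results as cpm ×10^-3 and % of control.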

L1210 [4] = assay: Effect of compound on the incorporation of nucleic acid precursor into L1210 cells (cpm x 10e-3), precursors used along with compound were [14C]-Adenosine; assay type: functional, Mus musculus; summary of the method: as §2
L1210 [5] = assay: Effect of compound on the incorporation of nucleic acid precursor into L1210 cells (cpm x 10e-3), precursors used along with compound were [14C]cytidine; assay type: functional, Mus musculus; summary of the method: as §2
L1210 [6] = assay: Effect of compound on the incorporation of nucleic acid precursor into L1210 cells (cpm x 10e-3),precursors used along with compound were [14C]cytidine; assay type: functional, Mus musculus; summary of the method: as §2
Measles morbillivirus = assay: Compound was tested for antiviral activity against measles virus in vero cells; assay type: functional; summary of the method: as §1
Human respirovirus 3 = assay: Compound was tested for antiviral activity (minimum inhibition concentration) in Vero cells parainfluenza virus type 3; assay type: functional; summary of the method: as §1
Poliovirus 1 = assay: Compound was tested for antiviral activity (minimum inhibition concentration) in HeLa cells polio virus type 1; assay type: functional; settings: Enterovirus C
[7] = system: Mammalian orthoreovirus 1; assay: Compound was tested for antiviral activity (minimum inhibition concentration) in Vero cells reovirus type 1; assay type: functional; summary of the method: as §1
Sindbis virus = assay: Compound was tested for antiviral activity (minimum inhibition concentration) in Vero cells sindbis virus; assay type: functional; summary of the method: as §1
[8] = system: Vesicular stomatitis virus; assay: Compound was tested for antiviral activity (minimum inhibition concentration) in HeLa cells vesicular stomatitis virus (VSV); assay type: functional
[9] = system: Vesicular stomatitis virus; assay: Compound was tested for antiviral activity against vesicular stomatitis virus in primary rabbit kidney cells; assay type: functional
Vaccinia virus = assay: Compound was tested for antiviral activity against vaccinia virus in primary rabbit kidney cells; assay type: functional; settings: Orthopoxvirus vaccinia
[10] = Coronary vasoactivity (molar potency ratio (MPR), the quotient of ED50 of adenosine by that of the test nucleoside)Dog to dog variations in MPR are about +/-10%; assay type: functional
Summary of the method: (§3)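 Dogs anesthetized with morphine-thiamylal-fluothane. MPR is ED50 of adenosine divided by ED50 of test nucleoside. Dog-to-dog variation in MPR about ±10%.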

[11] = Coronary vasoactivity as molar potency ratio (MPR), the quotient of ED50 of adenosine by that of the test nucleoside; assay type: functional; summary of the method: as §3

Q: With `Nc1nccn2c([C@@H]3O[C@H](CO)[C@@H](O)[C@H]3O)nnc12` as the compound, how does the MIC (Coxsackievirus B4 [1]) read?
A: > 400 µg/mL

Q: And the MIC (Coxsackievirus B4 [2])?
A: 200 µg/mL (≈ 748 µM)

Q: What about the MIC (Human alphaherpesvirus 1) of the same compound?
A: > 400 µg/mL

Q: And the MIC (Human alphaherpesvirus 2)?
A: 200 µg/mL (≈ 748 µM)

Q: What about the Fraction (L1210 [3]) of the same compound?
A: 24

Q: And the RNA fraction (L1210 [4])?
A: 24 and 19.8

Q: And the Total uptake (L1210 [5])?
A: 128.8 and 161.7

Q: And the Total uptake (L1210 [6])?
A: 50.4

Q: What about the MIC (Measles morbillivirus) of the same compound?
A: 200 µg/mL (≈ 748 µM)

Q: What about the MIC (Human respirovirus 3) of the same compound?
A: 100 µg/mL (≈ 374 µM)

Q: What about the MIC (Poliovirus 1) of the same compound?
A: > 400 µg/mL

Q: And the MIC [7]?
A: 200 µg/mL (≈ 748 µM)

Q: And the MIC (Sindbis virus)?
A: 300 µg/mL (≈ 1120 µM)

Q: And the MIC [8]?
A: 150 µg/mL (≈ 561 µM)

Q: And the MIC [9]?
A: 100 µg/mL (≈ 374 µM)

Q: What about the MIC (Vaccinia virus) of the same compound?
A: 100 µg/mL (≈ 374 µM)

Q: What about the MPR [10] of the same compound?
A: 0.0015

Q: For `Nc1ncnc2c1ccn2[C@@H]1O[C@H](CO)[C@@H](O)[C@H]1O`, which MPR [11] is on record?
A: 0.071

Q: Which MIC (Coxsackievirus B4 [1]) does the source give for `NC(=O)c1ncn([C@@H]2O[C@H](CO)[C@@H](O)[C@H]2O)n1` [RIBAVIRIN] here?
A: 20 µg/mL (≈ 81.9 µM)

Q: What about the MIC (Coxsackievirus B4 [2]) of the same compound?
A: 200 µg/mL (≈ 819 µM)

Q: And the MIC (Human alphaherpesvirus 1)?
A: > 400 µg/mL

Q: And the MIC (Human alphaherpesvirus 2)?
A: > 400 µg/mL

Q: What about the MIC (Measles morbillivirus) of the same compound?
A: 20 µg/mL (≈ 81.9 µM)

Q: And the MIC (Human respirovirus 3)?
A: 10 µg/mL (≈ 40.9 µM)

Q: And the MIC (Poliovirus 1)?
A: 10 µg/mL (≈ 40.9 µM)

Q: And the MIC [7]?
A: 100 µg/mL (≈ 409 µM)

Q: What about the MIC (Sindbis virus) of the same compound?
A: 40 µg/mL (≈ 164 µM)

Q: What about the MIC [8] of the same compound?
A: 20 µg/mL (≈ 81.9 µM)

Q: What about the MIC [9] of the same compound?
A: 20 µg/mL (≈ 81.9 µM)

Q: And the MIC (Vaccinia virus)?
A: 20 µg/mL (≈ 81.9 µM)

Q: For `Nc1ncnc2c1nnn2[C@@H]1O[C@H](CO)[C@@H](O)[C@H]1O`, which MPR [11] is on record?
A: 0.042

Q: Which MPR [11] does the source give for `Nc1nnnc2c1ncn2[C@@H]1O[C@H](CO)[C@@H](O)[C@H]1O` here?
A: 0.15

Q: With `Nc1nccc2c1ncn2[C@@H]1O[C@H](CO)[C@@H](O)[C@H]1O` as the compound, how does the MIC (Coxsackievirus B4 [1]) read?
A: 40 µg/mL (≈ 150 µM)

Q: What about the MIC (Coxsackievirus B4 [2]) of the same compound?
A: 4 µg/mL (≈ 15 µM)

Q: What about the MIC (Human alphaherpesvirus 1) of the same compound?
A: 40 µg/mL (≈ 150 µM)

Q: What about the MIC (Human alphaherpesvirus 2) of the same compound?
A: 10 µg/mL (≈ 37.6 µM)

Q: What about the MIC (Measles morbillivirus) of the same compound?
A: 40 µg/mL (≈ 150 µM)

Q: What about the MIC (Human respirovirus 3) of the same compound?
A: 2 µg/mL (≈ 7.51 µM)

Q: And the MIC (Poliovirus 1)?
A: 40 µg/mL (≈ 150 µM)

Q: And the MIC [7]?
A: 4 µg/mL (≈ 15 µM)

Q: And the MIC (Sindbis virus)?
A: 40 µg/mL (≈ 150 µM)

Q: And the MIC [8]?
A: 10 µg/mL (≈ 37.6 µM)

Q: And the MIC [9]?
A: 7 µg/mL (≈ 26.3 µM)

Q: And the MIC (Vaccinia virus)?
A: 7 µg/mL (≈ 26.3 µM)

Q: Which results are given for `Nc1ncnc2c([C@@H]3O[C@H](CO)[C@@H](O)[C@H]3O)[nH]nc12` [FORMYCIN]?
A: MIC (Coxsackievirus B4 [1]): ≥ 200 µg/mL; MIC (Coxsackievirus B4 [2]): ≥ 40 µg/mL; MIC (Human alphaherpesvirus 1): 4 µg/mL (≈ 15 µM); MIC (Human alphaherpesvirus 2): 4 µg/mL (≈ 15 µM); MIC (Measles morbillivirus): ≥ 40 µg/mL; MIC (Human respirovirus 3): ≥ 40 µg/mL; MIC (Poliovirus 1): 10 µg/mL (≈ 37.4 µM); MIC [7]: ≥ 40 µg/mL; MIC (Sindbis virus): ≥ 40 µg/mL; MIC [8]: 10 µg/mL (≈ 37.4 µM); MIC [9]: 2 µg/mL (≈ 7.48 µM); MIC (Vaccinia virus): 4 µg/mL (≈ 15 µM); MPR [11]: 0.043
